Assays:
Type in all cases: functional
MCF7 = assay: Cytotoxicity against human MCF7 cells at 100 uM after 72 hrs by MTT assay; conditions: MCF7, 72 h
Outline: (§1)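 Log-phase cells in DMEM with 10% FBS (37 °C, 5% CO2) were plated in duplicate at 2500–4000 cells/well. Agent was added 24 h later at a fixed final concentration of 100 µM and left for 72 h continuous exposure. Read-out was MTT absorbance at 540 nm, expressed as percent growth inhibition, where 100% means total growth inhibition.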

[1] = Cytotoxicity against human BE2C cells at 100 uM after 72 hrs by MTT assay; conditions: BE(2)-C; outline: as §1
DU-145 = assay: Cytotoxicity against human DU145 cells at 100 uM after 72 hrs by MTT assay; conditions: DU-145, 72 h; outline: as §1
A-431 = assay: Cytotoxicity against human A431 cells at 100 uM after 72 hrs by MTT assay; conditions: A-431, 72 h; outline: as §1
SW480 = assay: Cytotoxicity against human SW480 cells at 100 uM after 72 hrs by MTT assay; conditions: SW480, 72 h; outline: as §1
A2780 = assay: Cytotoxicity against human A2780 cells at 100 uM after 72 hrs by MTT assay; conditions: A2780, 72 h; outline: as §1
NCI-H460 = assay: Cytotoxicity against human H460 cells at 100 uM after 72 hrs by MTT assay; conditions: NCI-H460, 72 h; outline: as §1
[2] = Cytotoxicity against human SJG2 cells at 100 uM after 72 hrs by MTT assay; conditions: SJ-G2, 72 h; outline: as §1
HT-29 = assay: Cytotoxicity against human HT29 cells at 100 uM after 72 hrs by MTT assay; conditions: HT-29, 72 h; outline: as §1

Row | SMILES | inhibition at 100 µM (MCF7) [%] | inhibition at 100 µM [1] [%] | inhibition at 100 µM (DU-145) [%] | inhibition at 100 µM (A-431) [%] | inhibition at 100 µM (SW480) [%] | inhibition at 100 µM (A2780) [%] | inhibition at 100 µM (NCI-H460) [%] | inhibition at 100 µM [2] [%] | inhibition at 100 µM (HT-29) [%] | GI50 (MCF7) [µM] | GI50 [1] [µM] | GI50 (DU-145) [µM] | GI50 (A-431) [µM] | GI50 (SW480) [µM] | GI50 (A2780) [µM] | GI50 (NCI-H460) [µM] | GI50 [2] [µM] | GI50 (HT-29) [µM]
1 | O=C(O)CCCN1C(=O)[C@@H]2[C@H](C1=O)[C@@H]1CC[C@H]2O1 | < 10 | < 10 | < 10 | < 10 | < 10 | < 10 | < 10 | < 10 | < 10 | – | – | – | – | – | – | – | – | –
2 | COC(CO)CN1C(=O)[C@@H]2[C@H](C1=O)[C@@H]1CC[C@H]2O1 (stereo partly drawn) | 33 | < 10 | < 10 | < 10 | < 10 | < 10 | < 10 | < 10 | 12 | – | – | – | – | – | – | – | – | –
3 | CC(CO)N1C(=O)[C@@H]2[C@H](C1=O)[C@@H]1CC[C@H]2O1 (stereo partly drawn) | < 10 | < 10 | < 10 | < 10 | < 10 | < 10 | < 10 | < 10 | < 10 | – | – | – | – | – | – | – | – | –
4 | O=C1[C@@H]2[C@H](C(=O)N1c1ccccc1)[C@@H]1CC[C@H]2O1 | > 100 | 54 | 24 | 25 | 78 | 90 | 50 | 42 | 63 | – | – | – | – | – | – | – | – | –
5 | CCC(C)N1C(=O)[C@@H]2[C@H](C1=O)[C@@H]1CC[C@H]2O1 (stereo partly drawn) | < 10 | < 10 | < 10 | < 10 | < 10 | < 10 | < 10 | < 10 | < 10 | – | – | – | – | – | – | – | – | –
6 | CCC(CO)N1C(=O)[C@@H]2[C@H](C1=O)[C@@H]1CC[C@H]2O1 (stereo partly drawn) | < 10 | < 10 | < 10 | < 10 | < 10 | < 10 | < 10 | < 10 | < 10 | – | – | – | – | – | – | – | – | –
7 | COc1ccc(CN2C(=O)[C@@H]3[C@H](C2=O)[C@@H]2CC[C@H]3O2)cc1 | 64 | 29 | < 10 | 14 | 24 | 20 | 23 | 11 | 45 | – | – | – | – | – | – | – | – | –
8 | CCCCCCCCCCCCN1C(=O)[C@@H]2[C@H](C1=O)[C@@H]1CC[C@H]2O1 | 52 | 40 | 66 | 35 | 55 | 40 | 53 | 58 | 25 | – | – | – | – | – | – | – | – | –
9 | CCN1C(=O)[C@@H]2[C@H](C1=O)[C@@H]1CC[C@H]2O1 | < 10 | < 10 | < 10 | < 10 | < 10 | < 10 | < 10 | < 10 | < 10 | – | – | – | – | – | – | – | – | –
10 | O=C1[C@@H]2[C@H](C(=O)N1CCN1CCOCC1)[C@@H]1CC[C@H]2O1 | < 10 | < 10 | < 10 | < 10 | < 10 | < 10 | < 10 | < 10 | < 10 | – | – | – | – | – | – | – | – | –
11 | C=CCCN1C(=O)[C@@H]2[C@H](C1=O)[C@@H]1CC[C@H]2O1 | < 10 | < 10 | < 10 | < 10 | < 10 | < 10 | < 10 | < 10 | < 10 | – | – | – | – | – | – | – | – | –
12 | CCCCCCCCCCCCCCN1C(=O)[C@@H]2[C@H](C1=O)[C@@H]1CC[C@H]2O1 | – | – | – | – | – | – | – | – | – | 43 | 50 | 73 | 47 | 52 | 35 | 66 | 49 | 19
